Measured values as given in article PMC4682886 (ChemMedChem, 2015).
Converted amounts (≈) assume the structure as drawn. Read-outs that look alike come from different tables or passages of the source.

Tests used:
[1] = in the presence of fluconazole; lowest value; ref [45]; cited from earlier work
[2] = test system: resistant clinical isolates of C. albicans; format: cell-based; settings: for Growth (OD600) +Fluc: fluconazole 64 μg/mL alone; for Growth (OD600) +Fluc / Growth (OD600) +Cpd 31 +Fluc: 16 h in SC at 30°C; for Growth (OD600) +Cpd 31 +Fluc: compound 31 3 μM + fluconazole 64 μg/mL
[3] = test system: C. albicans strain HLY4123 and fluconazole-resistant clinical isolates 26 and 45; assay: microbe, parasite or virus in culture; format: cell-based; settings: for MIC90: Candida albicans; for MICcpd (MIC90): compound 31 alone; for FICI: compound 31 and fluconazole; for MICcpd(+Flc) (MIC90): compound 31 in combination with fluconazole
[4] = test system: resistant clinical isolates of C. albicans; parameters: unit not given beside the values; settings: ref [69], cited from earlier work
[5] = target: C. albicans sterol α-demethylase (a.k.a. Erg11 or CYP51); settings: ref [71],[72]; cited from earlier work
[6] = test system: C. albicans susceptible strain HLY4123; assay: Dose-response curves of test compounds against C. albicans with fluconazole; format: cell-based; settings: strain HLY4123, in the presence of fluconazole (0.25 μg/mL); mean ± SD of three independent experiments
[7] = test system: NIH 3T3 cells; assay: Cytotoxicity against NIH 3T3 cells; format: cell-based; settings: concentrations up to 1.5 mM, listed as Synazo-1
Outline: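 Test compound applied to NIH 3T3 cells at concentrations up to 1.5 mM. Values are arithmetic means ± SD of three independent experiments.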

CN[C@H]1CC[C@@H](c2ccc(Cl)c(Cl)c2)c2ccccc21 [sertraline]
MIC [1]: ≥ 0.5 µg/mL

OC(Cn1cncn1)(Cn1cncn1)c1ccc(F)cc1F [Fluconazole, fluconazole, reference compound]
Growth (OD600) +Fluc ([2]; isolate 17): 3.96 OD600
Growth (OD600) +Fluc ([2]; isolate 23): 6.77 OD600
Growth (OD600) +Fluc ([2]; isolate 26): 6.44 OD600
Growth (OD600) +Fluc ([2]; isolate 33): 7.38 OD600
Growth (OD600) +Fluc ([2]; isolate 36): 5.08 OD600
Growth (OD600) +Fluc ([2]; isolate 45): 9.17 OD600
MIC90 ([3]; read-out: MIC90 for fluconazole, susceptible strain, synazo-1 present at 300 nM): 0.125 µM (≈ 0.0383 µg/mL)
MIC90 ([3]; read-out: MICFlc (MIC90), isolate 26, fluconazole alone): 836 µM (≈ 256 µg/mL)
MIC90 ([3]; read-out: MICFlc (MIC90), isolate 45, fluconazole alone): 836 µM (≈ 256 µg/mL)
MIC90 ([3]; read-out: MICFlc (MIC90), strain HLY4123, fluconazole alone): 0.5 µM (≈ 0.153 µg/mL)
MICFlc ([4]; isolate 17): 32
MICFlc ([4]; isolate 23): 32
MICFlc ([4]; isolate 26): 32
MICFlc ([4]; isolate 33): 64
MICFlc ([4]; isolate 36): 64
MICFlc ([4]; isolate 45): 128
Ki [5]: 30 nM

Cc1c(Cl)ccc2c1NC(=O)[C@@]21[C@H]2C(=O)N(c3ccccc3)C(=O)[C@H]2[C@H]2CN(C(=O)OCc3ccccc3)CCN21 (racemic) [Compound 31, (±)-benzyl (3R,3a′R,3b′S,9a′S)-6-chloro-7-methyl-1′,2,3′-trioxo-2′-phenyl-2′,3′,3a′,3b′,4′,6′,7′,9a′-octahydrospiro[indoline-3,9′-pyrrolo[3′,4′:3,4]pyrrolo[1,2-a]pyrazine]-5′(1′H)-carboxylate]
EC50 [6]: 0.3 ± 0.01 nM
EC50 ([2]; enhancing the effect of fluconazole against some resistant strains, lowest value): ≥ 2 nM
Growth (OD600) +Cpd 31 +Fluc ([2]; isolate 17): 0.76 OD600
Growth (OD600) +Cpd 31 +Fluc ([2]; isolate 23): 0.60 OD600
Growth (OD600) +Cpd 31 +Fluc ([2]; isolate 26): 0.83 OD600
Growth (OD600) +Cpd 31 +Fluc ([2]; isolate 33): 0.88 OD600
Growth (OD600) +Cpd 31 +Fluc ([2]; isolate 36): 1.07 OD600
Growth (OD600) +Cpd 31 +Fluc ([2]; isolate 45): 1.03 OD600
EC50 ([2]; read-out: Potency +Cpd 31 EC50, isolate 45, fluconazole 64 μg/mL, mean ± SD of three experiments): 16 ± 0.002 nM
MICcpd (MIC90) ([3]; isolate 26): >30 µM
FICI ([3]; isolate 26): 0.14
MICcpd(+Flc) (MIC90) ([3]; isolate 26): 0.3 µM
MICcpd (MIC90) ([3]; isolate 45): >30 µM
FICI ([3]; isolate 45): 0.13
MICcpd(+Flc) (MIC90) ([3]; isolate 45): 0.03 µM
MICcpd (MIC90) ([3]; strain HLY4123): >300 µM
FICI ([3]; strain HLY4123): 0.25
MICcpd(+Flc) (MIC90) ([3]; strain HLY4123): 0.03 µM
FIC index ([3]; with fluconazole, in all of the strains tested (susceptible and resistant)): below 0.5
toxicity of compound alone against the strains ([3]; without fluconazole, at the solubility limit): did not have measurable toxicity
cytotoxicity [7]: low toxicity
